HSF1 inhib = HSF1 inhibition. hit rate 0.77% among 300,000. NIH3T3-HGL HSE-luciferase, MG132-induced, luminescence 8 h; active compounds read low. activity change, negative = inhibition, % at 7.5 µM (by protocol);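 active means more than half of replicate wells show activity change below -50%, luminescence cut by over half; inconclusive means some wells, but at most half, below -50%; inactive means no replicate well below -50%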;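 further: luciferase reports HSF-1 transcriptional activity via heat shock element; 0% = median of DMSO wells and -100% = zero luminescence signal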
697 NFkB inh = lowers PMA/ionomycin-induced NF-kB signal in 697 B cells. 697 B-cell NF-kB luciferase reporter, 16 h. hit rate 0.33% among 330,000. inhibition, % at 4 µM; in the data active means inhibition above about 35%
GPR7 antag = blocks human GPR7 receptor signaling; P48145; GPR7-expressing cells, fluorescence antagonist assay; inhibition, % at 4.4 µM; hit rate 1.1% among 290,000; in the data active means inhibition above about 16%, passing the limit was not always enough;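 further: cells stimulated with the agonist NPW; 0% = agonist with vehicle and 100% = vehicle without agonist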
Target sequence (P48145 whole entry, looked up): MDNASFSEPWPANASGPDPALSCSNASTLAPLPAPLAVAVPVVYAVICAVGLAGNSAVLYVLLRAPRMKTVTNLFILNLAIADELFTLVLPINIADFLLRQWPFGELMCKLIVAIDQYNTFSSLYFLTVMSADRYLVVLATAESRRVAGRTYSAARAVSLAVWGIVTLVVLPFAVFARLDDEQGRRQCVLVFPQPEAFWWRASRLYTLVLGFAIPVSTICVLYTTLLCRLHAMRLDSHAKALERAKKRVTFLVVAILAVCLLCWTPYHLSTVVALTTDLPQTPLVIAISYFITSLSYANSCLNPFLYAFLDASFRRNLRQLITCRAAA
T cruzi inh = T. cruzi replication inhibition; T. cruzi beta-gal in NIH3T3, luminescence, 90 h; inhibition, % (no concentration beside the values); hit rate 1.4% among 300,000;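 active means mean inhibition across valid replicates above about 55%, limit read from the data; inconclusive means mean below that limit but half or more replicates reach it; inactive means mean below it, under half of replicates reach it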;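 further: signal also drops with host cell toxicity which is not excluded here; 0% = plate median of DMSO wells and 100% = zero luminescence signal; higher percent means less beta-gal luminescence so fewer parasites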
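Test system: β-gal T. cruzi (Tulahuen C4) inside NIH/3T3 cells / Quantity: 5,000 cells/well / Measured by: luminescence from GalScreen with 0.05% NP40, read after 60 min / Medium: DMEM plus 2% FBS / Measure: parasite load inhibition, % / Reagent: Tulahuen C4 trypomastigotes, 5000/well / Schedule: co-culture of at least 90 h after 3 h attachment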
Jurkat NFkB inh = lowers PMA/ionomycin-induced NF-kB signal in Jurkat cells; inhibition, % at 4 µM; hit rate 0.53% among 330,000; PMA/ionomycin-induced NF-kB luciferase reporter, luminescence; in the data active means inhibition above about 50%
HSF-1 act = increases HSF-1 driven luciferase reporter signal | activation, % at 9 µM | hit rate 1.7% among 300,000 | NIH3T3-HGL HSF-1 luciferase reporter, MG132, 8 h; 100% = twice DMSO control signal;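 active means mean replicate activation of at least 50% with a set share of replicates each reaching 50%; inconclusive means only one of those two conditions met; inactive means mean below 50% and too few replicates reaching it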;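 further: 0% = median of the neutral control wells and 100% = twice that signal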
Active calls of the source: *; ? = inconclusive; . = no result shown. A selection: hits, their analogues and other compounds. The true share with any hit is near 4.8%.

SMILES	HSF1 inhib	697 NFkB inh	GPR7 antag	T cruzi inh	Jurkat NFkB inh	HSF-1 act
Cc1cc(C(=O)N2CCN(C/C=C/c3ccccc3)CC2)cs1	-2	16	20*	-6	-5	11
CC(Oc1ccccc1)C(=O)N1CCN(C(=O)C(C)Oc2ccccc2)CC1 (stereo not given)	-5	0	-12	-17	2	-14
CCCCCn1c(NC(=O)c2ccco2)c(S(=O)(=O)c2ccc(C)cc2)c2nc3ccccc3nc21	30	-7	21	55*	24	42
Cc1nnc(N/N=C/c2ccccc2F)n1N	15	-5	1	3	-18	38
Cc1cc(C)c(S(=O)(=O)Nc2cc(C)on2)c(C)c1	-4	11	-2	-3	-4	2
CN1CCN(CC(O)COC(c2ccccc2)c2ccccc2)CC1 (stereo not given)	-14	-5	-10	61*	-17	-8
CCCCn1cnc2c(=S)nc(N)[nH]c21	-8	11	-16	-7	-1	7
COc1ccc(CCN(C)CCCN2CC(c3ccccc3)CC2=O)cc1OC (stereo not given)	-7	0	5	54	-4	0
Cc1ccc(N/C=C(/C#N)c2ccsc2)cc1	26	-65	-10	4	-93	53*
Cc1cc2[nH]c(=O)c(=O)[nH]c2cc1S(=O)(=O)N1CCC(C)CC1	-4	19	2	4	3	-2
O=C(CC1CCCCC1)Nc1nc2ccccc2s1	11	-182	-11	3	-106	24
CCOC(=O)C(=Cc1ccc(-n2ccnc2)cc1)C(=O)OCC	72	-26	0	-9	4	128*
O=C(NC1CCCCCCC1)c1ccccc1O	6	-167	-1	-11	-83	1
COc1cc(=O)[nH]c(SCC(=O)Nc2nc3c(s2)CCCC3)n1	-86*	-1	1	-4	-8	-89
Cc1cccc(N(Cc2ccccc2)C(=O)CCl)c1	?	.	-1	72*	.	-42
Cc1ccc(CN2CCN(/N=C/c3cc([N+](=O)[O-])ccc3Cl)CC2)cc1	7	19	-1	27	-8	9
COC(C(=O)N/N=C(\C)CC(=O)Nc1ccc(Cl)cc1C)c1ccccc1 (stereo not given)	79	5	-1	8	1	122*
CCC(=O)Nc1cccc(NC(=S)NC(=O)c2ccccc2)c1	22	-83	-9	-3	-68	54*
Cc1ccc2ccc(C(Nc3ccccn3)c3ccccc3)c(O)c2n1 (stereo not given)	-7	-24	-7	44	8	-4
CC(C)NC(=O)N(C)C[C@@H]1Oc2c(NC(=O)Nc3ccccc3)cccc2C(=O)N([C@H](C)CO)C[C@H]1C	.	7	.	.	-10	.
CCOC(=O)c1c(NC(=O)CSc2nnc(C)c(=O)[nH]2)sc(C)c1C	3	-3	-12	-9	-25	6
COc1ccc2c(c1)c(CC(=O)Nc1cc(C)ccc1C)c(C)n2C(=O)c1ccc(Cl)cc1	7	-8	-9	60*	16	15
O=C(c1ccc(Cn2cc(Cl)cn2)o1)N1CCN(Cc2ccc3c(c2)OCO3)CC1	1	-7	10	12	2	5
CNC(=S)N/N=C/c1ccccc1Cl	-3	20	-5	29	-6	-8
CC(C)(C)c1ccccc1OCCN1CCCC1	-8	2	-13	60*	-2	-10
SMILES	HSF1 inhib	697 NFkB inh	GPR7 antag	T cruzi inh	Jurkat NFkB inh	HSF-1 act
Oc1cc(NCc2cccnc2)ccc1-c1nc2ccccc2o1	31	-197	3	45	-112	59*
Clc1ccc(OCCn2ccnc2)c2ccccc12	-7	-2	-1	70*	9	-15
CC(c1nnnn1C(C)(C)C)N(Cc1cccnc1)Cc1ccccc1Cl (stereo not given)	-5	8	4	66*	0	-16
O=C(c1cc(COc2ccc(F)cc2Cl)on1)N1CCCCCC1	46	-187	6	17	-108	60*
COc1cccc(-n2nnnc2SCC(=O)Nc2ccc(OC)cc2OC)c1	5	17	-20	15	8	4
Cc1ccc(C(C(=O)NC(C)(C)C)N(CC2CCCO2)C(=O)CCC(=O)Nc2ccccn2)cc1 (stereo not given)	1	17	10	3	-6	-2
CCCn1c(=O)c2ccccc2n2c(SCC(=O)NCc3cccs3)nnc12	1	-9	18*	-5	5	7
Cc1nc(NCCc2ccc(F)cc2)c(C#N)c(C)c1[N+](=O)[O-]	20	-1	-5	16	-2	51*
COc1ccc(Cc2noc(CN3CCN(C4CCc5ccccc5C4)CC3)n2)cc1OC (stereo not given)	-1	-4	-6	57*	-3	1
O=C(COc1ccccc1)N1CCN(c2nnc(-c3ccccc3)c3ccccc23)CC1	6	15	-1	55*	10	4
CCOc1ccc(NCc2nnc(SCc3ccc(Cl)cc3)n2-c2ccccc2)cc1	-2	-32	0	13	14	-4
Cc1ccc(NC(=O)C(=O)NN=C2CCCC2)cc1C	-2	-22	-6	-10	-10	-13
O=C(Nc1ccc(C(O)(C(F)(F)F)C(F)(F)F)cc1)c1ccc(Cl)c([N+](=O)[O-])c1	10	0	43*	21	-13	9
COc1ccc2cc3cc(C(=O)Nc4ccccc4N4CCN(C)CC4)oc3nc2c1	8	-43	-5	67*	22	28
Cc1cccc(NC(=S)NNC(=O)c2cccc([N+](=O)[O-])c2)c1	-2	-21	-21	-11	8	13
CCCCCc1cc(=O)oc2c(C(CCN3CCCC(C)C3)c3ccc(OC)cc3)c(OC)cc(OC)c12 (stereo not given)	-5	6	.	66*	13	-17
COc1ccc(-c2cc(COc3ccccc3)on2)cc1	38	-42	4	-28	-49	35
CCOC(=O)N1CCN(C(=O)c2ccc3c(=O)n(-c4ccc(OC)cc4)c(=S)[nH]c3c2)CC1	6	21	0	-2	-5	52*
Cc1ccsc1C(C(=O)NCc1ccccc1)N(C(=O)c1csnn1)c1ccccc1 (stereo not given)	-4	7	-1	9	-15	-9
CC(C)C(=O)N1CCC(n2nccc2NC(=O)CCOc2ccccc2)CC1	16	-9	-4	0	-7	54*
O=C(CN1C(=O)NC(CCc2ccccc2)C1=O)NC1CC1 (stereo not given)	-1	12	24*	-11	8	4
O=C(c1ccc(Cl)cc1)N1CCN(CCc2ccccn2)CC1	-5	0	6	-2	-13	-11
Cc1ccc(C2/C(=C(\O)c3cnn(-c4ccccc4)c3C)C(=O)C(=O)N2CCN(C)C)o1 (stereo not given)	26	-57	10	-6	-75	66*

Assay outcomes as filed in PubChem BioAssay.
